Laboratory results from ChEMBL document CHEMBL1649111, “Restoration of susceptibility of intracellular methicillin-resistant Staphylococcus aureus to beta-lactams: comparison of strains, cells, and antibiotics” (Antimicrob Agents Chemother, 2008).

Tests used:
[1] = Chemical stability of the compound assessed as compound remaining after 24 hrs PBS buffer by HPLC analysis at pH 5.5; type: physicochemical; details: read-out: Activity
Method in brief: (§1)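 Drug at 50 mg/liter initial concentration incubated 24 h at 37°C in buffered medium at pH 7.4 or 5.5. Remaining drug measured by HPLC signal disappearance; mobile phase 25 mM phosphate buffer pH 6.7 with acetonitrile (75:25).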

[2] = Chemical stability of the compound assessed as compound remaining after 24 hrs in PBS buffer by HPLC analysis at pH 7.4; type: physicochemical; details: read-out: Activity; method in brief: as §1
[3] = system: THP-1; assay: Ratio of intracellular to extracellular drug level in human THP1 cells at 250 mg/L after 24 hrs; type: ADME, cell-based; details: thp-1, 24 h
Method in brief: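 THP-1 cells incubated 24 h at 250 mg/liter extracellular drug. Cell lysates assayed microbiologically with MSSA ATCC 25923; content expressed per mg total protein. Cellular/extracellular ratio calculated assuming cell volume of 5 μl per mg protein.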

remaining at 24 h [1] [%] | remaining at 24 h [2] [%] | Ratio [3] | SMILES
40.3 | 49.3 | 0.2 | C[C@@H](O)[C@H]1C(=O)N2C(C(=O)O)=C(S[C@@H]3CN[C@H](C(=O)N(C)C)C3)[C@H](C)[C@H]12 [MEROPENEM]
30.5 | 39.3 | 0.05 | C[C@@H](O)[C@H]1C(=O)N2C(C(=O)O)=C(SCCN=CN)C[C@H]12 [IMIPENEM ANHYDROUS]

SMILES | remaining at 24 h [1] [%] | remaining at 24 h [2] [%] | Ratio [3]
Cc1onc(-c2ccccc2)c1C(=O)N[C@@H]1C(=O)N2[C@@H]1SC(C)(C)[C@@H]2C(=O)O [OXACILLIN] | 91.8 | 94.2 | 0.2
